Screening results: PubChem BioAssay, Johns Hopkins Ion Channel Center
Hits are enriched below; roughly 3.8% of the tested compounds scored in any of these assays.
KCNQ1 inh – inhibitors of human KCNQ1 potassium channel. B-score at 10 µM. CHO-K1 KCNQ1, FluxOR thallium flux fluorescence; stronger effect = higher value. P51787. actives 1.3% (n = 310,000). AID 2642;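 active means compounds whose thallium flux B-score, printed positive for inhibition, exceeds three library SD while starting fluorescence stays within three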;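 further: channel opened by potassium depolarization with thallium stimulus after 20 min compound exposure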
KCNK9 inh – inhibitors of human KCNK9 two-pore domain potassium channel. Q9NPC2. HEK293 KCNK9, FluxOR thallium flux fluorescence; stronger effect = lower value. B-score at 10 µM. actives 1.2% (n = 310,000). AID 488922;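 active means ratio B-score over 3 SD below the library mean, with starting fluorescence within 5 SD of its mean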;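 further: negative B-score means less thallium flux so channel inhibition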
KCNK3 inh – human KCNK3 channel inhibition, primary screen | O14649 | CHO-KCNK3 thallium flux, FluxOR fluorescence; stronger effect = lower value | AID 602410 | B-score at 10 µM | actives 0.84% (n = 340,000);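 active means B-score under library mean minus 4 SD, starting fluorescence ratio at most library mean plus 5 SD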;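 further: more negative B-score means stronger inhibition of thallium flux through KCNK3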
Target sequence (O14649 whole entry, looked up): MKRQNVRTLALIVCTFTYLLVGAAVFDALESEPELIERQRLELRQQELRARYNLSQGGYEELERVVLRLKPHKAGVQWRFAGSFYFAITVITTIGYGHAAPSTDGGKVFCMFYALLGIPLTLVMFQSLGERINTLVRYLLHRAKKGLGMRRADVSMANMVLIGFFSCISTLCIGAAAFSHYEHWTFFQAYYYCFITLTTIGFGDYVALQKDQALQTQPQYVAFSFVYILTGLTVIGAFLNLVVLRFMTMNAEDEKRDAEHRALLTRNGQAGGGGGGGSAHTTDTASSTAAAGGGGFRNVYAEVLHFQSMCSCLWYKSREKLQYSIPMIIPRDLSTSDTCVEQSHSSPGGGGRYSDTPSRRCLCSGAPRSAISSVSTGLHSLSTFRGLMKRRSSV
Kir21 block – Kir2.1 (mouse) channel inhibition; actives 0.85% (n = 310,000); P35561; AID 1672; B-score at 10 µM; HEK293-Kir2.1, FluxOR thallium flux fluorescence; stronger effect = lower value;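 active means fluorescence ratio B-score at or below minus 3 SD of library scores, with starting-brightness B-score within 2 SD, cut at about -4.2 in these data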;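 further: channel flux triggered by added potassium and thallium sulfate stimulus; B-score of peak minus minimum fluorescence over baseline after thallium stimulus; more negative B-score means stronger Kir2.1 block with less thallium influx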
hERG protect – shields human hERG channel from block by proarrhythmic agents. CHO-hERG, FluxOR thallium flux, dofetilide IC70 present. actives 0.51% (n = 310,000). AID 1511. activation (rescue from dofetilide block), less the hit threshold, % at 10 µM. Q12809;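 active means activation above the mean of controls blocked by dofetilide plus 5 SD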;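 further: thallium influx through hERG after potassium depolarization seen as dye fluorescence rise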
KCNQ1 act – human KCNQ1 channel potentiation or activation; P51787; CHO-K1 KCNQ1, thallium flux FluxOR fluorescence; stronger effect = higher value; actives 0.35% (n = 310,000); B-score at 10 µM; AID 2648;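 active means fluorescence ratio B-score, a plate-corrected score, at least three library SD, with initial intensity B-score within 5 SD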
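assay system = CHO-K1 cells stably expressing KCNQ1 | medium = assay buffer, equal DMSO in all wells | timing = 37 °C overnight plating, 90-min dark dye load, 20-min compound pretreatment | measured by = kinetic FluxOR thallium fluorescence, 10-s 1-Hz baseline, 110-s post-stimulus read | measure = fluorescence change relative to baseline, converted to B score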
Numbers stand for hits.

How did CCc1ccc(OCC(=O)c2c(O)c3ccccc3oc2=O)cc1 do in these assays?
KCNQ1 inh: inactive; KCNK9 inh: inactive; KCNK3 inh: inactive; Kir21 block: inactive; hERG protect: inactive; KCNQ1 act: inactive

What do the screens show for `O=[N+]([O-])c1ccc2oc(C(O)c3cccc(Cl)c3)cc2c1` (stereo unspecified)?
KCNQ1 inh: 9; KCNK9 inh: inactive; KCNK3 inh: inactive; Kir21 block: inactive; hERG protect: inactive; KCNQ1 act: inactive

How did Cc1ccc(S(=O)(=O)Nc2ccc(O)c3ccccc23)c(C)c1 do in these assays?
KCNQ1 inh: inactive; KCNK9 inh: inactive; KCNK3 inh: inactive; Kir21 block: inactive; hERG protect: 9.0; KCNQ1 act: inactive

How did CCCn1c(=O)c(C(=O)NCc2ccc3c(c2)OCO3)c(O)c2ccccc21 do in these assays?
KCNQ1 inh: 8; KCNK9 inh: inactive; KCNK3 inh: inactive; Kir21 block: inactive; hERG protect: inactive; KCNQ1 act: inactive

Results for Cc1ccc(O)c(-c2cc(-c3ccccc3C)[nH]n2)c1 ?
KCNQ1 inh: inactive; KCNK9 inh: -7.4; KCNK3 inh: inactive; Kir21 block: inactive; hERG protect: inactive; KCNQ1 act: inactive

Results for CCc1ccc(/C=C/C(=O)c2cc(Br)ccc(=O)c2O)cc1 ?
KCNQ1 inh: inactive; KCNK9 inh: inactive; KCNK3 inh: inactive; Kir21 block: inactive; hERG protect: inactive; KCNQ1 act: 38

What do the screens show for `CCn1nnc2cc(C(=O)Nc3cc(S(C)(=O)=O)ccc3Cl)ccc21`?
KCNQ1 inh: inactive; KCNK9 inh: inactive; KCNK3 inh: inactive; Kir21 block: inactive; hERG protect: inactive; KCNQ1 act: 10

How did Cc1ccc(-c2nnc(NC(=O)c3ccco3)o2)c(C)c1 do in these assays?
KCNQ1 inh: inactive; KCNK9 inh: inactive; KCNK3 inh: inactive; Kir21 block: inactive; hERG protect: inactive; KCNQ1 act: inactive

What do the screens show for `CCC(=O)Nc1c2c(nn1-c1ccc(OC)cc1)CSC2`?
KCNQ1 inh: inactive; KCNK9 inh: inactive; KCNK3 inh: inactive; Kir21 block: inactive; hERG protect: inactive; KCNQ1 act: inactive

What do the screens show for `O=C(CSc1nc2ccsc2c(=O)n1Cc1ccccc1)NCC1CCCO1` (stereo unspecified)?
KCNQ1 inh: inactive; KCNK9 inh: inactive; KCNK3 inh: inactive; Kir21 block: inactive; hERG protect: inactive; KCNQ1 act: inactive

What do the screens show for `CC(C)CC(C(=O)NC1CCCCC1)N(Cc1ccccc1)C(=O)c1snc(C(N)=O)c1N` (stereo unspecified)?
KCNQ1 inh: 6; KCNK9 inh: inactive; KCNK3 inh: inactive; Kir21 block: inactive; hERG protect: inactive; KCNQ1 act: inactive

Results for Cc1ccc(C2=NOC(=O)/C2=C\c2ccccc2)cc1 ?
KCNQ1 inh: inactive; KCNK9 inh: inactive; KCNK3 inh: inactive; Kir21 block: inactive; hERG protect: inactive; KCNQ1 act: inactive

How did COc1ccc(OC)c(NC2=C(Cl)C(=O)N(Cc3ccccc3)C2=O)c1 do in these assays?
KCNQ1 inh: inactive; KCNK9 inh: inactive; KCNK3 inh: inactive; Kir21 block: inactive; hERG protect: inactive; KCNQ1 act: inactive

How did CN(CCCNC(=O)CCCOc1cc(=O)n(C)c2ccccc12)Cc1ccccc1 do in these assays?
KCNQ1 inh: inactive; KCNK9 inh: inactive; KCNK3 inh: inactive; Kir21 block: inactive; hERG protect: inactive; KCNQ1 act: 8

How did Cn1c2c(c(=O)n(C)c1=O)C(C(F)(F)F)(C(F)(F)F)N=C(c1ccccc1Cl)N2 do in these assays?
KCNQ1 inh: inactive; KCNK9 inh: inactive; KCNK3 inh: inactive; Kir21 block: inactive; hERG protect: inactive; KCNQ1 act: inactive

How did COc1ccc(CCNC(=O)CCCOc2cc(=O)n(C)c3ccccc23)cc1OC do in these assays?
KCNQ1 inh: inactive; KCNK9 inh: inactive; KCNK3 inh: inactive; Kir21 block: inactive; hERG protect: inactive; KCNQ1 act: inactive

Results for CC1(C)SC(=S)N(/N=C/c2ccc(O)cc2)C1N(O)C(=O)Nc1ccc([N+](=O)[O-])cc1 (stereo unspecified) ?
KCNQ1 inh: 10; KCNK9 inh: inactive; KCNK3 inh: inactive; Kir21 block: inactive; hERG protect: inactive; KCNQ1 act: inactive

How did COc1ccc(CCNCc2cc(C)n(-c3ccc(OC)cc3)c2C)cc1 do in these assays?
KCNQ1 inh: inactive; KCNK9 inh: inactive; KCNK3 inh: inactive; Kir21 block: -4.75; hERG protect: inactive; KCNQ1 act: inactive

Results for CC(C(=O)Nc1nccs1)N1C(=O)C2CC=CCC2C1=O (stereo unspecified) ?
KCNQ1 inh: inactive; KCNK9 inh: inactive; KCNK3 inh: inactive; Kir21 block: inactive; hERG protect: inactive; KCNQ1 act: inactive

Results for CC(=O)Nc1ccc(S(=O)(=O)Nc2ccccc2C(=O)N2CCCCCC2)cc1 ?
KCNQ1 inh: inactive; KCNK9 inh: inactive; KCNK3 inh: inactive; Kir21 block: inactive; hERG protect: inactive; KCNQ1 act: inactive

What do the screens show for `NC(=S)Nc1ccc(Cl)c(Cl)c1`?
KCNQ1 inh: inactive; KCNK9 inh: inactive; KCNK3 inh: inactive; Kir21 block: inactive; hERG protect: inactive; KCNQ1 act: inactive

Results for CSC(=NC#N)N1CCN(C(=NC#N)SC)CC1 ?
KCNQ1 inh: inactive; KCNK9 inh: inactive; KCNK3 inh: inactive; Kir21 block: inactive; hERG protect: inactive; KCNQ1 act: inactive

What do the screens show for `CN(C)S(=O)(=O)c1cccc(NC(=O)COC(=O)/C=C/c2ccc([N+](=O)[O-])cc2)c1`?
KCNQ1 inh: inactive; KCNK9 inh: inactive; KCNK3 inh: inactive; Kir21 block: inactive; hERG protect: 8.1; KCNQ1 act: inactive

What do the screens show for `O=c1/c(=C/c2ccc(O)c([N+](=O)[O-])c2)sc2nc3ccccc3n12`?
KCNK3 inh: inactive

Results for O=C(COC(=O)c1ccc(Cl)cc1)NC(=O)NC1CCCC1 ?
KCNK3 inh: inactive

Results for CCCn1nc(C(=O)NCc2ccc3c(c2)OCO3)c2ccccc2c1=O ?
KCNQ1 inh: inactive; KCNK9 inh: inactive; KCNK3 inh: -8.9; Kir21 block: inactive; hERG protect: inactive; KCNQ1 act: inactive

How did Cc1ccc(-c2nc3ccccc3o2)cc1NC(=O)Cc1cccs1 do in these assays?
KCNQ1 inh: inactive; KCNK9 inh: inactive; KCNK3 inh: inactive; Kir21 block: inactive; hERG protect: inactive; KCNQ1 act: inactive

Results for Cc1ccc(C2CC(c3ccccc3)=NN2C(=S)Nc2ccccc2)o1 (stereo unspecified) ?
KCNQ1 inh: 6; KCNK9 inh: inactive; KCNK3 inh: inactive; Kir21 block: inactive; hERG protect: inactive; KCNQ1 act: inactive

What do the screens show for `CCC(CC)C(=O)OCC(=O)Nc1cccc(S(=O)(=O)N(C)c2ccccc2)c1`?
KCNQ1 inh: inactive; KCNK9 inh: -7.2; KCNK3 inh: inactive; Kir21 block: inactive; hERG protect: inactive; KCNQ1 act: inactive

What do the screens show for `CCCn1c(COc2ccccc2OC)nc2ccccc21`?
KCNQ1 inh: inactive; KCNK9 inh: inactive; KCNK3 inh: inactive; Kir21 block: -4.3; hERG protect: inactive; KCNQ1 act: inactive

What do the screens show for `CCc1ccc(Cc2cnc(NC(=O)C3=NCCN3)s2)cc1`?
KCNQ1 inh: inactive; KCNK9 inh: inactive; KCNK3 inh: inactive; Kir21 block: inactive; hERG protect: inactive; KCNQ1 act: inactive
